Activity calls are given as the source filed them.

Data set [1] is described as follows: Stability in serum assessed as half life by UV spectrophotometry. It counts as ADME, cell-free.
A short description of data set [2]: Cellular uptake in human MES-SA/Dx5 cells after 2 hrs by flow cytometry. To be noted: mes-sa/dx5, 2 h. In kind it is ADME, cell-based. (A flow cytometer gives signals particle by particle.)
Data set [3] can be described thus: Antiproliferative activity against human MES-SA cells after 96 hrs by SRB assay. It counts as functional, cell-based. Background: The SRB assay estimates cell density from bound dye.
A further data set relates to MDA-MB-468. In words: Antiproliferative activity against human MDA-MB-468 cells after 96 hrs by SRB assay. In kind it is functional, cell-based. Conditions: MDA-MB-468, 96 h. The method, boiled down:
(§1)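 Cells plated at 5000/well, attached overnight, then exposed to a range of drug concentrations for 96 h. Fixed with trichloroacetic acid (1 h, 4 °C), stained with 0.4% sulforhodamine B (2 h, room temperature), dye dissolved in 10 mM Tris base pH 10.0, OD read at 492 nm. IC50 taken from sigmoidal dose-response fit. At least three independent experiments in triplicate. DMSO ≤0.1% (v/v).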

Data set [4] can be described thus: Cellular uptake in human MES-SA/Dx5 cells at 25 uM after 2 hrs by fluorescence microscopy. It counts as ADME, cell-based. Conditions: mes-sa/dx5, 2 h. In a few lines: (§2)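 Cells plated at 70% confluence and left to adhere overnight. Treated with 0, 25 or 50 μM for 2 h, washed twice with PBS, then imaged live without fixation at 40× under fluorescence; blue aminoquinazoline and green dansylated species captured through separate filters.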

The nature of data set [5]: Antiproliferative activity against human MES-SA/Dx5 cells after 96 hrs by SRB assay. In kind it is functional, cell-based. To be noted: MES-SA/Dx5, 96 h. In a few lines: as §1
Data set [6] can be described thus: Cellular uptake in human MES-SA cells at 25 uM after 2 hrs by fluorescence microscopy. In kind it is ADME, cell-based. The method, boiled down:
as §2

Data set [7] deals with MES-SA. The experiment in a line: Selectivity ratio of IC50 for human MES-SA cells to IC50 for human MES-SA/Dx5 cells. It counts as functional.
Data set [8] deals with Epidermal growth factor receptor (Homo sapiens, UniProt P00533). The experiment in a line: Inhibition of EGFR.
Sequence of Epidermal growth factor receptor (P00533 whole entry): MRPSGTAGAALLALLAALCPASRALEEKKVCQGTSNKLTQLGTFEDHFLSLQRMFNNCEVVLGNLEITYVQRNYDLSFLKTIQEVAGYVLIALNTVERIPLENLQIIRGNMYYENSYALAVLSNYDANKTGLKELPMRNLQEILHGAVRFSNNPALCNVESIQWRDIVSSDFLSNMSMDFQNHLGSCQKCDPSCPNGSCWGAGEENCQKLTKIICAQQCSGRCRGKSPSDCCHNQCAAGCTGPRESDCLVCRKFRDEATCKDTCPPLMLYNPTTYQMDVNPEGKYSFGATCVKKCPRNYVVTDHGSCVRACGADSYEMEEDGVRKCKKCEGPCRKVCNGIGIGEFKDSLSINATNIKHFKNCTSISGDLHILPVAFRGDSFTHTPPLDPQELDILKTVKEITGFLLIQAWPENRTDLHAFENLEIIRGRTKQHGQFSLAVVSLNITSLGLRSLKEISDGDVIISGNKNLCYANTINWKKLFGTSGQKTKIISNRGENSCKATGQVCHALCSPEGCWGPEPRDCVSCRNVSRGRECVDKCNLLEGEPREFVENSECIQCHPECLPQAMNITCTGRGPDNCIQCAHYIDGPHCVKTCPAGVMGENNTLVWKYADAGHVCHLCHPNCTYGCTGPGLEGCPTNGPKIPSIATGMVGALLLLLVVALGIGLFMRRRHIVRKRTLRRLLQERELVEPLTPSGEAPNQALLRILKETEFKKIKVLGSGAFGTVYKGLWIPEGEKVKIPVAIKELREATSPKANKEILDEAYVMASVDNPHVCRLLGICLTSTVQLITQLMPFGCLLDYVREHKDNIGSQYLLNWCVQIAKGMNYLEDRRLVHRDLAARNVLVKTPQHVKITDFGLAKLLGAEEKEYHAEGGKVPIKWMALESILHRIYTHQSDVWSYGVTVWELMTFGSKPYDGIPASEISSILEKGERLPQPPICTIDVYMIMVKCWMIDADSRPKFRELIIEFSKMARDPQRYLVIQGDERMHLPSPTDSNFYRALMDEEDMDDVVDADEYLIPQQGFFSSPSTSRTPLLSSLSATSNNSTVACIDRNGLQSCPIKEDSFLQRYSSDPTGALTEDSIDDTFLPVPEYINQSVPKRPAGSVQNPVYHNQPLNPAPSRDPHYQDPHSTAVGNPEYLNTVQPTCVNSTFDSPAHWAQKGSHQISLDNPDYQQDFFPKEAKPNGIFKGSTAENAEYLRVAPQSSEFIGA
A short description of data set [9]: Cellular uptake in human MES-SA cells after 2 hrs by flow cytometry. In kind it is ADME, cell-based.
In data set [10] the test system is MES-SA. The experiment in a line: Induction of DNA damage in human MES-SA cells assessed as increase in comet-tail length by alkaline comet assay. It counts as functional, cell-based.
A further data set deals with MES-SA/Dx5. In words: Induction of DNA damage in human MES-SA/Dx5 cells assessed as increase in comet-tail length by alkaline comet assay. In kind it is functional, cell-based.

What is called half-life is the time needed for the level to fall by half in the phase considered. Take `CN(C)CCN/N=N/c1ccc2ncnc(Nc3cccc(Cl)c3)c2c1`: in data set [1], the half-life was found to be 108 min.

What is called IC50 is the point on the concentration scale where inhibition reaches its midpoint. Read a high IC50 as lower potency. As for `CN(C)c1cccc2c(S(=O)(=O)NCCN=NNc3ccc4ncnc(Nc5cccc(Cl)c5)c4c3)cccc12`, the Drug uptake entry in data set [2], in [4], in data set [6] and in data set [9] was “Active” in each case. Also, the IC50 stood at 26.6 µM in data set [3], 9.1 µM in the data set on MDA-MB-468, 16.6 µM in data set [5] and 1400 nM in data set [8]. Moreover, the “Ratio IC50” value with MES-SA [7] is given as 1.6. The half-life in data set [1] is 4.96 min.

As for `CN(CCN=NNc1ccc2ncnc(Nc3cccc(Cl)c3)c2c1)CCNS(=O)(=O)c1cccc2c(N(C)C)cccc12`, the Drug uptake entry in data set [2], in data set [4], in data set [6] and in [9] was “Active” throughout. For the same compound, the half-life in data set [1] is 21.7 min. The same compound had an IC50 in [8] of 600 nM.

Turning to `CN(CCN/N=N/c1ccc2ncnc(Nc3cccc(Cl)c3)c2c1)CCNS(=O)(=O)c1cccc2c(N(C)C)cccc12`, the IC50 in [3] was determined as 8.57 µM; in the data set on MDA-MB-468 it was 5.2 µM; in [5], 9.34 µM. In addition, the outcome with MES-SA [10] and with MES-SA/Dx5 was Active.

Turning to `COc1cccc2c1C(=O)c1c(O)c3c(c(O)c1C2=O)C[C@@](O)(C(=O)CO)C[C@@H]3O[C@H]1C[C@H](N)[C@H](O)[C@H](C)O1` [DOXORUBICIN], the result with MES-SA [10] and with MES-SA/Dx5 was Active. This compound displayed an IC50 in [5] of 3.1 µM. Besides, the Drug uptake entry in data set [6] and in data set [9] was “Active” throughout.

For the origin of these results see ChEMBL document CHEMBL1157582, “Synthesis and uptake of fluorescence-labeled Combi-molecules by P-glycoprotein-proficient and -deficient uterine sarcoma cells MES-SA and MES-SA/DX5” (J Med Chem, 2010).
